Screening data (PubChem)
KLF5 inhibitor – suppresses KLF5 promoter-driven expression. DLD-1 KLF5 promoter-luciferase reporter, luminescence. inhibition, % at 5 µM. actives 0.23% (n = 290,000). AID 1700;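 active = inhibition above a per-plate limit of that plate's mean compound inhibition plus 3 SD, cut at about 60% in these data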;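 also: 0% = DMSO wells and 100% = LY294002 at 200 µM; higher means less KLF5 promoter-driven luciferase light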
HIF act – HIF pathway transcriptional activation. U2OS HRE-luciferase reporter, luminescence; normalized: DMSO 0%, desferrioxamine 100%. activation, % at 7.5 µM (by protocol). AID 1910. actives 0.32% (n = 300,000);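 active = mean activation of at least 10% of the iron chelator positive control signal, with at least half of replicates also reaching 10%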
Bfl-1 A1 inh – inhibitors of the anti-apoptotic protein A1, read as caspase activation. caspase activation, % (test concentration not listed). MEF A1-2A-BIM cells, Caspase-Glo 3/7 luminescence, 3 h; percent of clofoctol response, vehicle zero. actives 0.066% (n = 330,000);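 active = over half of replicate activation scores above 10%, or exactly half above 10 with the replicate mean above 10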
Beta cell apopt – beta cell apoptosis inhibition; INS-1E cytokine-induced death, ATP luminescence, 48 h; percent of positive-control rescue, neutral wells zero; actives 0.8% (n = 300,000); protection from apoptosis, % (concentration not given with the values);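 active = Every replicate reaches about 75%, or at least half do and their mean reaches it too, limit read from the data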;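 also: 0% = cytokine-treated negative control wells and 100% = positive control rescue; higher means more ATP so stronger rescue from cytokine killing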
T cruzi inh – blocks replication of Trypanosoma cruzi; AID 1885; actives 1.4% (n = 300,000); T. cruzi beta-gal in NIH3T3, luminescence, 90 h; inhibition, % (no concentration beside the values);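 active = mean inhibition across valid replicates above about 55%, limit read from the data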;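 also: signal also drops with host cell toxicity which is not excluded here; 0% = plate median of DMSO wells and 100% = zero luminescence signal; higher percent means less beta-gal luminescence so fewer parasites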
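System – NIH/3T3 host cells with β-galactosidase reporter T. cruzi · Doses – single 50 nL compound addition per well in DMSO · Reagent – 5000 T. cruzi trypomastigotes/well · Medium – Low-serum DMEM with 2% FBS · Timing – ≥90 h infection period, 3 h prior cell attachment · Evaluation – parasite load inhibition, % · Technique – GalScreen luminescence, 60 min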
An asterisk follows results filed as active; / = no result shown. Rows were chosen to be rich in hits. Some 2.3% of all compounds tested hit in one or more screens of this group.

SMILES	KLF5 inhibitor	HIF act	Bfl-1 A1 inh	Beta cell apopt	T cruzi inh
c1ccc2c(CN3CCCCCC3)c[nH]c2c1	-27	0	1	100*	48
O=c1[nH]sc2cc(F)ccc12	-10	-1	/	/	87*
COc1cc(OC)c(OC)cc1CNCCc1ccc(F)cc1	-53	-11	0	-5	63*
CCCCn1c(O)c(C(C)=NCCCN(C)C)c(=O)[nH]c1=O	-18	0	2	-3	45
CC1CN=C(Nc2ccccc2)S1 (stereo not drawn)	-17	0	-2	1	-19
Cc1cc2c(C(C)C)c(O)c(O)c(C=O)c2c(O)c1-c1c(C)cc2c(C(C)C)c(O)c(O)c(C=O)c2c1O	0	/	/	/	/
CCN(CC)c1ccc(CNCCc2ccc(F)cc2)cc1	3	0	1	12	53
Fc1ccc(CCNCc2ccc(Cl)c(Cl)c2)cc1	-15	0	0	-3	67*
C[C@H]1O[C@@H](OC2CC[C@]3(C=O)[C@H]4CC[C@]5(C)[C@@H](C6=CC(=O)OC6)CC[C@]5(O)[C@@H]4CC[C@]3(O)C2)CC2OC(C)(C)OC21 (stereo partly drawn)	110*	-5	-2	-2	-9
COc1ccc(CNCCc2cccc(F)c2)c2ccccc12	-17	-14	0	/	47
c1ccc2c3c([nH]c2c1)C1(CCNCC1)NCC3	-10	0	0	87*	-14
CC1(C)C2SCC(=O)N2CCN1CC(=O)NN (stereo not drawn)	-7	0	0	-14	12
CCCCn1c(O)c(C(CC)=NCCCN(C)C)c(=O)[nH]c1=O	-34	0	0	-2	57*
CCCCCc1nc2c(c(=O)c3ccccc3n2C)c(=O)n1C1CCCCCC1	-8	-2	0	111*	51
CC(C)(C)C(=O)OC[N+](C)(C)CCOC(=O)C(O)(c1ccccc1)C1CCCC1 (stereo not drawn)	-19	0	0	-12	4
COc1ccc(C[C@H]2NC[C@H](O)[C@H]2OC(C)=O)cc1	/	-4	7.5*	51	44
CCCCCCOc1ccc(CN2CCN(C)CC2)cc1	-127	-2	1	109*	68*
CCc1ccc(CNCCc2ccc(F)cc2)cc1	-11	1	0	-5	59*
CCOc1ccc(CNCCc2ccc3c(c2)OCO3)cc1	-12	0	0	-7	67*
CC(C)OCC(O)CN1CC2C[C@@H](C1)Cn1c2cccc1=O (stereo partly drawn)	-38	-1	0	-5	0
COc1cc(OC)c(OC)cc1CNCCc1ccc(OC)c(OC)c1	-24	0	1	-9	-4
COC(=O)C1=C(c2ccc(F)cc2F)C[C@@H]2CC[C@H]1N2C(=O)N1CCCC1	/	/	-1	-4	/
CCCCn1c(O)c(C(C)=NCCCN(CC)CC)c(=O)[nH]c1=O	-4	0	-1	4	58*
CC(C)Nc1ccc(Nc2ccccc2)cc1	/	2	1	113*	56*
C[C@H]1O[C@@H](O[C@H]2[C@@H](O)C[C@H](O[C@H]3[C@@H](O)C[C@H](O[C@H]4CC[C@@]5(C)[C@H](CC[C@@H]6[C@@H]5CC[C@]5(C)[C@@H](C7=CC(=O)OC7)CC[C@]65O)C4)O[C@@H]3C)O[C@@H]2C)C[C@H](O)[C@@H]1O	100*	/	/	/	/
SMILES	KLF5 inhibitor	HIF act	Bfl-1 A1 inh	Beta cell apopt	T cruzi inh
Cc1ccsc1C(=O)C1CCCN(Cc2cnc(N(C)C)s2)C1 (stereo not drawn)	-25	/	0	1	59*
CCCC(CCC)C(=O)OC[N+](C)(C)CCOC(=O)C(O)(c1ccccc1)C1CCCC1 (stereo not drawn)	-27	0	1	-4	55*
COc1cc(CNCCc2c[nH]c3ccccc23)cc(OC)c1	-19	1	0	2	20
Cc1nnc2n1-c1ccc(Cl)cc1C(c1ccccc1)=NC2	-45	/	/	/	/
COc1ccccc1CN1CCN(Cc2ccc(Cl)cc2)CC1	-6	0	1	-2	58*
CCOc1ccccc1CNCCc1ccc2c(c1)OCO2	-15	0	0	1	15
COc1ccc(CNCCc2ccc(Cl)cc2)c(OC)c1OC	-18	-1	1	4	64*
CCc1nn(CC(=O)N2CCC3(CC2)OCCO3)c(=O)c2cc3ccccc3n12	-22	0	0	-1	0
